Converted amounts (≈) assume the structure as drawn. The source made the active and inactive calls. The calls are words filed in the database; no cut-off is given here.
Key:
Escherichia coli [1] = test: Photobactericidal activity against Escherichia coli assessed as dead bacteria with permeable membrane at 1 uM incubated for 30 mins followed by 3 washings by propidium iodide staining based flow cytometry; assay type: functional
Outline: (§1)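 Bacteria were incubated with 1 µM conjugate for 30 min at 37 °C, washed with saline, then stained with propidium iodide (0.01 mg/mL) to assess viability. Samples were analysed by flow cytometry. Q1 is the PI-positive (permeable membrane) population; Q2 is double positive for PI and photosensitizer fluorescence.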

Staphylococcus aureus [2] = test: Photobactericidal activity against Staphylococcus aureus assessed as dead bacteria with permeable membrane at 1 uM incubated for 30 mins followed by 1 washing by propidium iodide staining based flow cytometry; assay type: functional; outline: as §1
Staphylococcus aureus [3] = test: Photobactericidal activity against Staphylococcus aureus assessed as live bacterial cells with membrane integrity loss at 1 uM incubated for 30 mins followed by 1 washing by propidium iodide staining based flow cytometry; assay type: functional; outline: as §1
Staphylococcus aureus [4] = test: Photobactericidal activity against Staphylococcus aureus assessed as PI-positive and PS-positive cell population at 1 uM incubated for 30 mins followed by 1 washing by propidium iodide staining based flow cytometry; assay type: functional; outline: as §1
Escherichia coli [5] = test: Bactericidal activity against Escherichia coli CIP54.8T incubated for 30 mins under dark conditions; assay type: organism-based; conditions: 0.5 h
Outline: (§2)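 Minimal bactericidal concentration (MBC) was determined in tryptic soy medium with log-phase bacteria at 37 °C. Plates were either kept in the dark or given 20 h of white light at 4.83 mW/cm². MBC was taken as the concentration killing 99.99% of bacteria, i.e. a 4-log reduction versus the untreated control.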

Pseudomonas aeruginosa [6] = test: Photobactericidal activity against Pseudomonas aeruginosa CIP76110 irradiated with white light at 4.83 mW/cm2 for 20 hrs; assay type: functional; conditions: CIP76110, light or radiation study; outline: as §2
Escherichia coli [7] = test: Photobactericidal activity against Escherichia coli at 10 uM pretreated for 30 mins followed by compound wash out with subsequent irradiation with white light at 4.83 mW/cm2; assay type: functional, organism-based
Outline: (§3)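 Bacteria were pre-incubated with conjugate in 1X PBS (P. aeruginosa at 1 µM), then washed three times with PBS. They were irradiated with white LED light (4.83 mW/cm²; 7 J/cm² corresponds to 24 min) at 37 °C. Survival, as % of initial density, was plotted against cumulative light fluence.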

Escherichia coli [8] = test: Photobactericidal activity against Escherichia coli assessed as live bacterial cells with membrane integrity loss at 1 uM incubated for 30 mins followed by 3 washings by propidium iodide staining based flow cytometry; assay type: functional; outline: as §1
Pseudomonas aeruginosa [9] = test: Photobactericidal activity against Pseudomonas aeruginosa assessed as PI-positive and PS-positive cell population at 1 uM incubated for 30 mins followed by 3 washings by propidium iodide staining based flow cytometry; assay type: functional; outline: as §1
Pseudomonas aeruginosa [10] = test: Photobactericidal activity against Pseudomonas aeruginosa assessed as PI-positive and PS-positive cell population at 1 uM incubated for 30 mins followed by 1 washing by propidium iodide staining based flow cytometry; assay type: functional; outline: as §1
Pseudomonas aeruginosa [11] = test: Bactericidal activity against Pseudomonas aeruginosa CIP76110 incubated for 30 mins under dark conditions; assay type: organism-based; conditions: 0.5 h; outline: as §2
Pseudomonas aeruginosa [12] = test: Photobactericidal activity against Pseudomonas aeruginosa assessed as dead bacteria with permeable membrane at 1 uM incubated for 30 mins followed by 1 washing by propidium iodide staining based flow cytometry; assay type: functional; outline: as §1
Pseudomonas aeruginosa [13] = test: Photobactericidal activity against Pseudomonas aeruginosa assessed as live bacterial population at 1 uM incubated for 30 mins followed by 3 washings by propidium iodide staining based flow cytometry; assay type: functional; outline: as §1
Pseudomonas aeruginosa [14] = test: Photobactericidal activity against Pseudomonas aeruginosa assessed as live bacterial cells with membrane integrity loss at 1 uM incubated for 30 mins followed by 3 washings by propidium iodide staining based flow cytometry; assay type: functional; outline: as §1
Staphylococcus aureus [15] = test: Photobactericidal activity against Staphylococcus aureus assessed as live bacterial cells with membrane integrity loss at 1 uM incubated for 30 mins followed by 3 washings by propidium iodide staining based flow cytometry; assay type: functional; outline: as §1
Pseudomonas aeruginosa [16] = test: Photobactericidal activity against Pseudomonas aeruginosa at 1 uM pretreated for 30 mins followed by compound wash out with subsequent irradiation with white light at 4.83 mW/cm2; assay type: functional, organism-based; outline: as §3
NHDF [17] = test: Cytotoxicity against human NHDF cells assessed as reduction in cell viability at 5 to 5000 nM incubated under dark conditions for 2 hrs measured after 24 hrs by MTT assay; assay type: cell-based; conditions: 5 µM
Escherichia coli [18] = test: Photobactericidal activity against Escherichia coli assessed as live bacterial population at 1 uM incubated for 30 mins followed by 1 washing by propidium iodide staining based flow cytometry; assay type: functional; outline: as §1
Escherichia coli [19] = test: Photobactericidal activity against Escherichia coli CIP54.8T irradiated with white light at 4.83 mW/cm2 for 20 hrs; assay type: functional; conditions: light or radiation study; outline: as §2
Staphylococcus aureus [20] = test: Photobactericidal activity against Staphylococcus aureus CIP76.25 irradiated with white light at 4.83 mW/cm2 for 20 hrs; assay type: functional; conditions: CIP76.25, light or radiation study; outline: as §2
Staphylococcus aureus [21] = test: Photobactericidal activity against Staphylococcus aureus assessed as live bacterial population at 1 uM incubated for 30 mins followed by 1 washing by propidium iodide staining based flow cytometry; assay type: functional; outline: as §1
Escherichia coli [22] = test: Photobactericidal activity against Escherichia coli assessed as dead bacteria with permeable membrane at 1 uM incubated for 30 mins followed by 1 washing by propidium iodide staining based flow cytometry; assay type: functional; outline: as §1
Staphylococcus aureus [23] = test: Photobactericidal activity against Staphylococcus aureus assessed as live bacterial population at 1 uM incubated for 30 mins followed by 3 washings by propidium iodide staining based flow cytometry; assay type: functional; outline: as §1
NHDF [24] = test: Cytotoxicity against human NHDF cells assessed as reduction in cell viability at 5 to 5000 nM irradiated with white light at 4.83 mW/cm2 for 2 hrs measured after 24 hrs by MTT assay; assay type: cell-based; conditions: 5 µM
Escherichia coli [25] = test: Photobactericidal activity against Escherichia coli assessed as live bacterial population at 1 uM incubated for 30 mins followed by 3 washings by propidium iodide staining based flow cytometry; assay type: functional; outline: as §1
Pseudomonas aeruginosa [26] = test: Photobactericidal activity against Pseudomonas aeruginosa assessed as dead bacteria with permeable membrane at 1 uM incubated for 30 mins followed by 3 washings by propidium iodide staining based flow cytometry; assay type: functional; outline: as §1
Staphylococcus aureus [27] = test: Photobactericidal activity against Staphylococcus aureus at 10 uM pretreated for 30 mins followed by compound wash out with subsequent irradiation with white light at 4.83 mW/cm2; assay type: functional, organism-based; outline: as §3
Escherichia coli [28] = test: Photobactericidal activity against Escherichia coli assessed as PI-positive and PS-positive cell population at 1 uM incubated for 30 mins followed by 1 washing by propidium iodide staining based flow cytometry; assay type: functional; outline: as §1
Pseudomonas aeruginosa [29] = test: Photobactericidal activity against Pseudomonas aeruginosa assessed as live bacterial population at 1 uM incubated for 30 mins followed by 1 washing by propidium iodide staining based flow cytometry; assay type: functional; outline: as §1
Escherichia coli [30] = test: Photobactericidal activity against Escherichia coli assessed as live bacterial cells with membrane integrity loss at 1 uM incubated for 30 mins followed by 1 washing by propidium iodide staining based flow cytometry; assay type: functional; outline: as §1
Staphylococcus aureus [31] = test: Photobactericidal activity against Staphylococcus aureus assessed as dead bacteria with permeable membrane at 1 uM incubated for 30 mins followed by 3 washings by propidium iodide staining based flow cytometry; assay type: functional; outline: as §1
Escherichia coli [32] = test: Photobactericidal activity against Escherichia coli assessed as PI-positive and PS-positive cell population at 1 uM incubated for 30 mins followed by 3 washings by propidium iodide staining based flow cytometry; assay type: functional; outline: as §1
Pseudomonas aeruginosa [33] = test: Photobactericidal activity against Pseudomonas aeruginosa assessed as live bacterial cells with membrane integrity loss at 1 uM incubated for 30 mins followed by 1 washing by propidium iodide staining based flow cytometry; assay type: functional; outline: as §1
Staphylococcus aureus [34] = test: Photobactericidal activity against Staphylococcus aureus assessed as PI-positive and PS-positive cell population at 1 uM incubated for 30 mins followed by 3 washings by propidium iodide staining based flow cytometry; assay type: functional; outline: as §1
Staphylococcus aureus [35] = test: Photobactericidal activity against Staphylococcus aureus at 1 uM after 30 mins by confocal laser scanning microscopy; assay type: functional, organism-based
Outline: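 S. aureus inoculum was suspended in 1 µM conjugate for 30 min at 37 °C, washed three times with PBS, and imaged by confocal laser scanning microscopy at 100X to visualise bacteria-associated fluorescence.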

Escherichia coli [36] = test: Photobactericidal activity against Escherichia coli pretreated for 30 mins followed by compound wash out with subsequent irradiation with white light at 4.83 mW/cm2; assay type: functional, organism-based; outline: as §3
Staphylococcus aureus [37] = test: Photobactericidal activity against Staphylococcus aureus pretreated for 30 mins followed by compound wash out with subsequent irradiation with white light at 4.83 mW/cm2; assay type: functional, organism-based; outline: as §3
Pseudomonas aeruginosa [38] = test: Photobactericidal activity against Pseudomonas aeruginosa pretreated for 30 mins followed by compound wash out with subsequent irradiation with white light at 4.83 mW/cm2; assay type: functional, organism-based; outline: as §3

CCCCCCCC(=O)N[C@@H](CSC1CC(=O)N(CCCCCC(=O)Nc2ccc(-c3c4nc(c(-c5cc[n+](C)cc5)c5ccc([nH]5)c(-c5cc[n+](C)cc5)c5nc(c(-c6cc[n+](C)cc6)c6ccc3[nH]6)C=C5)C=C4)cc2)C1=O)C(=O)N[C@H](C(=O)N[C@@H](CCCCN)C(=O)N[C@H]1CCNC(=O)[C@H]([C@@H](C)O)NC(=O)[C@H](CCCCN)NC(=O)[C@H](CCCCN)NC(=O)[C@H](CC(C)C)NC(=O)[C@@H](Cc2ccccc2)NC(=O)[C@H](CCCCN)NC1=O)[C@@H](C)O.[I-].[I-].[I-] (some centres not stated)
Activity (Escherichia coli [1]): 5.2% | Activity (Staphylococcus aureus [2]): 1.6% | Activity (Staphylococcus aureus [3]): 19.7% | Activity (Staphylococcus aureus [4]): 3.2% | MBC (Escherichia coli [5]): 25 µM | MBC (Pseudomonas aeruginosa [6]): 8 µM | Activity (Escherichia coli [7]): Active | Activity (Escherichia coli [8]): 9.6% | Activity (Pseudomonas aeruginosa [9]): 28.9% | Activity (Pseudomonas aeruginosa [10]): 43.1% | MBC (Pseudomonas aeruginosa [11]): > 100 µM | Activity (Pseudomonas aeruginosa [12]): 19.3% | Activity (Pseudomonas aeruginosa [13]): 31.6% | Activity (Pseudomonas aeruginosa [14]): 1.9% | Activity (Staphylococcus aureus [15]): 19% | Activity (Pseudomonas aeruginosa [16]): Active | Activity (NHDF [17]): Non-Toxic | Activity (Escherichia coli [18]): 69.7% | MBC (Escherichia coli [19]): 0.8 µM | MBC (Staphylococcus aureus [20]): 1.2 µM | Activity (Staphylococcus aureus [21]): 75.6% | Activity (Escherichia coli [22]): 1.8% | Activity (Staphylococcus aureus [23]): 70.8% | Activity (NHDF [24]): Non-Toxic | Activity (Escherichia coli [25]): 62.5% | Activity (Pseudomonas aeruginosa [26]): 37.7% | Activity (Staphylococcus aureus [27]): Active | Activity (Escherichia coli [28]): 14% | Activity (Pseudomonas aeruginosa [29]): 34.6% | Activity (Escherichia coli [30]): 14.6% | Activity (Staphylococcus aureus [31]): 4.4% | Activity (Escherichia coli [32]): 22.8% | Activity (Pseudomonas aeruginosa [33]): 3% | Activity (Staphylococcus aureus [34]): 5.8% | Activity (Staphylococcus aureus [35]): Active

CCCCCCCC(=O)N[C@@H](CS)C(=O)N[C@H](C(=O)N[C@@H](CCCCN)C(=O)N[C@H]1CCNC(=O)[C@H]([C@@H](C)O)NC(=O)[C@H](CCCCN)NC(=O)[C@H](CCCCN)NC(=O)[C@H](CC(C)C)NC(=O)[C@@H](Cc2ccccc2)NC(=O)[C@H](CCCCN)NC1=O)[C@@H](C)O
MBC (Escherichia coli [5]): 50 µM (≈ 65.2 µg/mL) | MBC (Pseudomonas aeruginosa [6]): > 100 µM | MBC (Pseudomonas aeruginosa [11]): > 100 µM | MBC (Escherichia coli [19]): 50 µM (≈ 65.2 µg/mL)

CCCCCCCC(=O)N[C@@H](CSC1CC(=O)N(CCCCCC(=O)Nc2ccc(-c3c4nc(c(-c5cc[n+](C)cc5)c5ccc([nH]5)c(-c5cc[n+](C)cc5)c5nc(c(-c6cc[n+](C)cc6)c6ccc3[nH]6)C=C5)C=C4)cc2)C1=O)C(=O)N[C@H](C(=O)N[C@@H](CCN)C(=O)N[C@H]1CCNC(=O)[C@H]([C@@H](C)O)NC(=O)[C@H](CCN)NC(=O)[C@H](CCN)NC(=O)[C@H](CC(C)C)NC(=O)[C@@H](Cc2ccccc2)NC(=O)[C@H](CCN)NC1=O)[C@@H](C)O.[I-].[I-].[I-] (some centres not stated)
Activity (Escherichia coli [36]): Active | MBC (Escherichia coli [5]): 1.2 to 5 µM | MBC (Pseudomonas aeruginosa [6]): 2.5 µM | Activity (Pseudomonas aeruginosa [10]): 80% | MBC (Pseudomonas aeruginosa [11]): 10 µM | Activity (Staphylococcus aureus [37]): Active | Activity (NHDF [17]): Non-Toxic | MBC (Escherichia coli [19]): 0.5 µM | MBC (Staphylococcus aureus [20]): 0.8 µM | Activity (NHDF [24]): Non-Toxic | Activity (Pseudomonas aeruginosa [38]): Active | Activity (Pseudomonas aeruginosa [33]): 80% | Activity (Staphylococcus aureus [35]): Active
